Results taken from ChEMBL document CHEMBL4376807, “Hydroxamic Acid Derivatives of β-Carboline/Hydroxycinnamic Acid Hybrids Inducing Apoptosis and Autophagy through the PI3K/Akt/mTOR Pathways” (J Nat Prod, 2019).
Active and inactive are the calls of the source. The rule behind the calls is not given here.

Tests used:
Bel-7402 [1] = assay: Induction of autophagy in human Bel7402 cells assessed as upregulation of LC3-2 level at 5 uM after 24 to 72 hrs by Western blot analysis; format: functional, cell-based
Method in brief: (§1)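 Bel7402 cells (1.5 × 10^5/mL) exposed to compound at indicated doses, or vehicle, for 24 or 72 h. Lysates (0.05 mg/lane) separated on 12% SDS-PAGE, blotted to nitrocellulose, blocked in 5% milk. Probed with anti-LC3, anti-p62 and anti-beclin-1, HRP secondary, chemiluminescent detection. Levels quantified relative to β-actin; three separate assays, mean ± SD.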

Bel-7402 [2] = assay: Antiproliferative activity against human Bel7402 cells at 0.2 to 5 uM after 72 hrs by MTT assay; format: functional, cell-based
Method in brief: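 Cells grown in DMEM with 10% heat-inactivated FBS, penicillin/streptomycin, 37 °C, 5% CO2. Seeded at 10^4 cells/mL overnight, then exposed to a range of compound concentrations for 72 h; 0.1% DMSO negative control. MTT (5 mg/mL stock) added, absorbance read at 570 nm; percent inhibition from three independent experiments, mean ± SD.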

Bel-7402 [3] = assay: Induction of apoptosis in human Bel7402 cells assessed as increase in cleaved PARP level at 1 uM after 72 hrs by Western blot analysis; format: functional, cell-based
Method in brief: (§2)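 Subconfluent Bel7402 cells (1.5 × 10^5/mL) exposed to vehicle or compound for 72 h, then lysed. Lysates (0.05 mg/lane) run on 12% SDS-PAGE, transferred to nitrocellulose, blocked in 5% nonfat milk. Probed for Bax, Bcl-2, cleaved caspase-3 and cleaved PARP, with HRP secondary and chemiluminescence. Levels normalized to β-actin; three separate assays, mean ± SD.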

Bel-7402 [4] = assay: Induction of apoptosis in human Bel7402 cells assessed as decrease in Bcl-2 expression after 72 hrs by Western blot analysis; format: functional, cell-based; method in brief: as §2
Bel-7402 [5] = assay: Induction of autophagy in human Bel7402 cells assessed as downregulation of LC3-I level at 1 to 5 uM after 24 to 72 hrs by Western blot analysis; format: functional, cell-based; method in brief: as §1
Histone deacetylase 3 = Histone deacetylase 3 (Homo sapiens, UniProt O15379); assay: Inhibition of human HDAC3 using Boc-Lys (Ac)-AMC as substrate incubated for 60 mins by fluorimetric assay
Sequence of Histone deacetylase 3 (O15379 whole entry): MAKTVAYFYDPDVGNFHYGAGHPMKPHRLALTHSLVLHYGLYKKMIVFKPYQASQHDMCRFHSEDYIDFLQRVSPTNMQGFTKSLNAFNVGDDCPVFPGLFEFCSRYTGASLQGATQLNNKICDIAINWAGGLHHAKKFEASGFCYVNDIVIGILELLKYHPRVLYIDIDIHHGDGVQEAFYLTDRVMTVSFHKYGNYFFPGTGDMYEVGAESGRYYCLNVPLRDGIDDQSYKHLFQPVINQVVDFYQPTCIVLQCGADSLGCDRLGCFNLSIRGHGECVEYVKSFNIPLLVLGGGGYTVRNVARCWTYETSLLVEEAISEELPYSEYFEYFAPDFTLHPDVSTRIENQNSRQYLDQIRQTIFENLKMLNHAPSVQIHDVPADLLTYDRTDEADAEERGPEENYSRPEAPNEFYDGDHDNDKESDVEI

[6] = Inhibition of PI3K/AKT/mTOR signaling in human Bel7402 cells assessed as reduction in AKT phosphorylation after 24 to 72 hrs by Western blot analysis; format: cell-based
Method in brief: (§3)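 Bel7402 cells (1.5 × 10^5/mL) exposed to compound at 1.0 and 2.5 μM for 24 or 72 h. Lysates (0.05 mg/lane) separated on 12% SDS-PAGE and blotted to nitrocellulose. Probed for total Akt, phospho-Akt (Ser473), total mTOR and phospho-mTOR, HRP secondary, chemiluminescent detection. Quantified from three separate assays, mean ± SD.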

Bel-7402 [7] = assay: Antiproliferative activity against human Bel7402 cells after 72 hrs by MTT assay; format: functional, cell-based; settings: Bel-7402, 72 h
[8] = target: T1, Histone deacetylase (Homo sapiens) (UniProt Q13547+O15379+Q9UBN7+Q92769+Q9UQL6+Q8WUI4+Q9BY41+Q96DB2+P56524+Q9UKV0+Q969S8); assay: Inhibition of HDAC in human Bel7402 cells assessed as increase in acetylated histone h3 expression incubated for 72 hrs by Western blot analysis; format: cell-based
Method in brief: (§4)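 Bel7402 cells exposed to vehicle or compound (1.0 and 3.0 μM) for 72 h, with SAHA 5.0 μM as reference. Lysates (0.05 mg/lane) run on 12% SDS-PAGE and transferred to nitrocellulose. Probed with anti-acetyl-H3 and anti-acetyl-α-tubulin, HRP secondary, chemiluminescence. Quantified from three separate assays, mean ± SD.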

Homo sapiens = organism: Homo sapiens; assay: Selectivity ratio of IC50 for HDAC1 (unknown origin) to IC50 for human HDAC6
Method in brief: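 Recombinant human HDAC1, 3, 6 and 8 (fluorimetric kit) incubated with compound over a range of concentrations and Boc-Lys(Ac)-AMC substrate at 37 °C for 60 min. Reaction quenched with lysine developer; after 30 min, fluorescence read at ex 355/em 460 nm. Inhibition taken relative to control and IC50 fitted; ratios built from these IC50s.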

Bel-7402 [9] = assay: Induction of autophagy in human Bel7402 cells assessed as accumulation of autophagic vacuoles at 1 uM after 24 hrs by acridine orange staining based fluorescence microscopic method; format: functional, cell-based
Method in brief: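 Bel7402 cells (10 000) cultured overnight, then exposed to compound at 1.0 or 5.0 μM, or vehicle. Stained with 1 mg/mL acridine orange for 15−20 min, then dye removed. Red versus green fluorescence viewed by fluorescence microscopy at 400×. Representative images from three independent experiments.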

[10] = target: T1, Histone deacetylase (Homo sapiens); assay: Inhibition of HDAC in human Bel7402 cells assessed as increase in acetylated alpha-tubulin expression incubated for 72 hrs by Western blot analysis; format: cell-based; method in brief: as §4
Bel-7402 [11] = assay: Effect on mTOR expression in human Bel7402 cells at 1 to 2.5 uM after 24 to 72 hrs by Western blot analysis; format: ADME, cell-based; settings: bel-7402, 2.5 µM; method in brief: as §3
Bel-7402 [12] = assay: Induction of apoptosis in human Bel7402 cells assessed as increase in Bax expression after 72 hrs by Western blot analysis; format: functional, cell-based; method in brief: as §2
Huh-7 = assay: Antiproliferative activity against human HuH7 cells after 72 hrs by MTT assay; format: functional, cell-based; settings: Huh-7, 72 h
Bel-7402 [13] = assay: Induction of autophagy in human Bel7402 cells assessed as upregulation of LC3-2 level at 1 uM after 24 to 72 hrs by Western blot analysis; format: functional, cell-based; method in brief: as §1
Bel-7402 [14] = assay: Induction of apoptosis in human Bel7402 cells assessed as increase in cleaved PARP level at 5 uM after 72 hrs by Western blot analysis; format: functional, cell-based; method in brief: as §2

- IC50 (Histone deacetylase 3): 148 nM
- IC50 (Bel-7402 [7]): 1000 nM
- inhibition [8]: Dose-dependent effect
- Ratio IC50 (Homo sapiens): 2
- inhibition [10]: Dose-dependent effect
- IC50 (Huh-7): 1100 nM
Compound: COc1ccc(-c2nc(NCCCOc3ccc(/C=C/C(=O)NO)cc3OC)cc3c2[nH]c2ccccc23)cc1
- Activity (Bel-7402 [1]): Active
- Activity (Bel-7402 [2]): Active
- Activity (Bel-7402 [3]): Active
- Activity (Bel-7402 [4]): Dose-dependent effect
- Activity (Bel-7402 [5]): Active
- inhibition [6]: Dose-dependent effect
- Activity (Bel-7402 [9]): Active
- Activity (Bel-7402 [11]): Non-Toxic
- Activity (Bel-7402 [12]): Dose-dependent effect
- Activity (Bel-7402 [13]): Active
- Activity (Bel-7402 [14]): Active
